# High-throughput results as filed in PubChem.
# Rows were chosen to be rich in hits. Some 4.3% of all compounds tested hit in one or more screens of this group.
# ALR H2O2 inh: human ALR oxidase inhibition via reduced H2O2; purified ALR, DTT oxidation, H2O2 HRP-luminol luminescence; inhibition, % (test concentration not listed); 290,000 tested, 3.8% active; AID 485317;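 active = mean replicate inhibition above about 79%, with every replicate also reaching it, limit read from the data; inconclusive = only one of the two criteria met; inactive = mean below limit and not every replicate reaching it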
# Target sequence (P55789 whole entry, looked up): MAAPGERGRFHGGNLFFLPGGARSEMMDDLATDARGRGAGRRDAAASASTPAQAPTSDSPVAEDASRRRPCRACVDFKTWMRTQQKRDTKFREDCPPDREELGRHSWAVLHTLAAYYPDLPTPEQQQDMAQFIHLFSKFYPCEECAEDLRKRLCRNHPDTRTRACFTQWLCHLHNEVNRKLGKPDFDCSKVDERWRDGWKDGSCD
# Rtt109 HAT inh: blocks Candida albicans Rtt109/Vps75 acetyltransferase activity | Q5AAJ8 | AID 540336 | inhibition, % at 34.9 µM | 330,000 tested, 0.16% active | purified Rtt109/Vps75, ThioGlo CoA-SH fluorescence, 4 h;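 active = inhibition of at least 50% in every replicate; inconclusive = best replicate reaches 50% inhibition but some replicates fall short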
# CAL PDZ FP-1: human CAL PDZ-peptide interaction inhibition; Q9HD26; inhibition, % at 20 µM; purified CAL PDZ, TMR-peptide fluorescence polarization, 1 h; 330,000 tested, 0.02% active; AID 504414;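 active = highest replicate inhibition of at least 40%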;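 also: plate controls were DMSO neutral control wells for no effect and unlabeled competitor peptide control wells for full effect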
#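 Assay system – tagged CAL PDZ protein CerCALP, purified · Timing – 1 h at RT · Compound – single point, 20 µM · Measured by – fluorescence polarization from S- and P-plane intensities, G-factor corrected · Evaluation – inhibition from polarization loss · Probe or stimulus – TMR reporter peptide T*-PRC34 · Buffer or medium – pH 7.4 phosphate-saline buffer, reducing agent, detergent, IgG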
# CAL PDZ FP-2: inhibitors of human CAL PDZ peptide binding | Q9HD26 | purified CAL PDZ, TMR-peptide fluorescence polarization, 1 h | inhibition, % at 24.9 µM | 300,000 tested, 0.92% active | AID 602252;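 active = mean inhibition of at least 30% with at least half of replicates also reaching 30%; inconclusive = no clear call, values can overlap the other calls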;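 also: 0% = DMSO neutral control and 100% = excess unlabeled competitor peptide PRC23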
# Dyrk1A ADPGlo: Dyrk1A (rat) kinase inhibition. Q63470. ADP-Glo luminescence, NFATc1 peptide. inhibition, % at 12.5 µM. 310,000 tested, 0.43% active. AID 504441; in the data active = inhibition above about 50%;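 also: plate controls were vehicle with enzyme for no effect and no enzyme for full effect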
# * = called active by the depositor; u = inconclusive; x = no result given.
SMILES,ALR H2O2 inh,Rtt109 HAT inh,CAL PDZ FP-1,CAL PDZ FP-2,Dyrk1A ADPGlo
CC(C)(C)c1ccc(OCC(=O)N2CCN(c3ncccn3)CC2)cc1,-14.9,14.3,-0.2,1.3,1.4
CN(C)c1cccc(C(=O)OCC(=O)N(Cc2ccccc2)C2CCS(=O)(=O)C2)c1 (stereo not drawn),70.9,-4.9,-1.1,0.2,10.9
COc1ccc(C)cc1NCc1ccc([N+](=O)[O-])cc1,98.7*,1.4,-1.1,2.4,12.3
COc1ccc(N2C(=O)/C(=C3/C=CC=CN3C)SC2=S)cc1,59.9,-1.2,0.2,-3.3,0.8
CCC(C)(C(=O)NC1CCCC1)N(C(=O)CC1NC(=O)NC1=O)c1ccc(C)cc1 (stereo not drawn),x,-1.1,0.1,60.5*,3.3
CC(O)CNCCCOc1cccc(Oc2ccccc2)c1 (stereo not drawn),-3.7,3.9,133.5*,111.4*,2.8
Cc1ccc2nc(-c3cccc(S(=O)(=O)N(C)C)c3)cn2c1,99.2*,-0.1,-1.5,0.6,-9.7
CCOC(=O)N1CCN(C(=O)c2ccc3c(SCC(=O)O)c4c(nc3c2)CCC4)CC1,79.8*,3.5,-0.3,x,-2.1
COc1cc(C2NC(=O)NC(C)=C2C(=O)OC2CCCCC2)cc(Br)c1O (stereo not drawn),u,-2.3,87.8*,-3.8,-0.6
CCn1ccnc1CN(C)C(=O)CCc1nnc(CCC2CCCCC2)o1,-11.8,-4.7,0.8,0.9,-2.5
COc1ccc(CNC(=O)C2CCC(CNC(=O)[C@@H]3Cc4ccccc4CN3)CC2)cc1 (stereo partly drawn),-3.8,10.6,0.3,5.9,-0.9
C=CCN1CC(O)=C(c2nc3ccccc3[nH]2)C1=N,83.5*,x,-0.6,-1.5,3.0
COCCNC(=O)c1ccc(S(=O)(=O)N2CCCc3ccccc32)cc1,x,2.3,0.4,59.0*,-3.5
COc1ccc(Nc2ccccc2N)cc1,98.4*,-24.6,-0.8,-0.6,5.1
CC(C)CC(C(=O)Nc1ccccc1)N1C(=O)C2C3C=CC(C3)C2C1=O (stereo not drawn),x,26.5,-0.1,1.7,-0.5
Cc1ccc2nc(N(CCN(C)C)C(=O)c3cc(Cl)sc3Cl)sc2c1,96.5*,4.4,-3.8,-25.4,3.6
Cc1ccccc1-c1nc(CS(=O)CC(=O)NC(C)CCc2ccccc2)c(C)o1 (stereo not drawn),-14.3,20.7,-1.7,-0.1,-0.7
N=C(N)SCc1nc2ccccc2c(=O)n1-c1ccccc1,97.8*,-2.3,0.0,-1.3,-3.3
COc1cc(O)c(C(CCN2CCCCC2)c2ccc(N(C)C)cc2)c(OC)c1 (stereo not drawn),98.3*,-1.6,-1.7,1.5,-7.9
Cc1[nH]c2ccccc2c1C(=O)CN1CCCC1,-14.9,2.3,-0.6,-9.1,0.3
CCN(CC)c1ccc(NC(=O)CCNS(=O)(=O)c2ccc3c(c2)CCC(=O)N3)c(C)c1,99.0*,35.2,-1.9,-3.1,-0.5
Cc1[nH]c(=O)[nH]c(=O)c1/C=C/C(=O)O,x,3.0,-1.1,69.8*,-6.3
CCOc1nsc(OCC)n1,-5.3,-2.5,-0.9,-1.9,-3.8
O=C(NCc1ccc2c(c1)OCO2)c1ccc2c(c1)OCO2,-5.2,-7.0,-2.0,3.3,1.1
CCCCc1c(O)nc(SCC(=O)c2ccccc2)n(-c2ccccc2C)c1=O,97.3*,18.0,-2.5,-4.8,x
SMILES,ALR H2O2 inh,Rtt109 HAT inh,CAL PDZ FP-1,CAL PDZ FP-2,Dyrk1A ADPGlo
CCN(CCCNC(=O)C1CCC(=O)N1C(C)C)c1cccc(C)c1 (stereo not drawn),99.1*,-1.6,x,-2.9,-2.7
CC(=O)NN1C(=O)/C(=C\c2ccc(O)cc2)SC1=S,98.6*,17.8,-2.8,-1.8,6.6
Cc1occc1C(=O)NCc1ccccc1,12.4,0.8,-0.4,-2.1,-3.1
COc1cc(N)c(Cc2nccc3cc(OC)c(OC)cc23)cc1OC,88.4*,-7.8,-0.2,-5.0,-4.1
CCOc1ccc(S(=O)(=O)NC2CCCCCC2)cc1,x,-2.4,-3.1,-2.9,-4.5
N#C/C(=C\c1cccs1)c1nc2ccccc2[nH]1,x,-18.9,-1.0,18.1,1.8
O=C(Nc1ccc2snnc2c1)N1CCN(c2ccccc2)CC1,98.7*,1.1,-0.4,-1.7,5.0
Oc1ccc(-c2cn3ccccc3n2)cc1,99.0*,2.5,-3.3,0.1,36.4
CC1CN2C(c3ccc(Cl)cc3)=CSC2=N1 (stereo not drawn),99.3*,-1.7,-0.7,3.3,-4.5
C[C@@H](NC(=O)Cn1ccc(N)nc1=O)c1cccc2ccccc12,-4.5,12.0,-1.1,-1.1,-2.8
